Ten compounds from ChEMBL document CHEMBL1126809, “Effects of solvation on the ionization and conformation of raclopride and other antidopaminergic 6-methoxysalicylamides: insight into the pharmacophore” (J Med Chem, 1993) can be followed below.

Data set [1] in a line: Dissociation constants determined by potentiometry at 25 degree celsius (phenolic group). It is filed as physicochemical. Put shortly: (§1)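 Potentiometric titration at 25 ± 1 °C with ionic strength held at 0.1 M by KCl. Excess HCl added, then back-titrated with 0.01 N NaOH. Curves run in triplicate. pKa derived by non-logarithmic linearization of the titration curve, corrected for dilution during titration.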

Data set [2] is described as follows: Dissociation constants determined by potentiometry at 25 degree celsius (Amino group). It is filed as physicochemical. Put shortly:
as §1

A short description of data set [3]: The isoelectric point (pI) as the arithmetic mean of pKa1 and pKa2. It is filed as physicochemical.
Data set [4] is described as follows: Percent of zwitter ion formed, was determined at pH 7.4. It is filed as ADME.

In turn, `CCc1cc(Cl)c(O)c(C(=O)NC[C@@H]2CCCN2CC)c1OC` came in with a PKa1 in data set [1] of 6.88. For the same compound, the PKa2 in data set [2] is recorded as 9.6. In data set [3], this compound came in with a pI of 8.24. In addition, in data set [4], the Z is reported as 76%.
`CCN1CCC[C@H]1CNC(=O)c1c(OC)ccc([N+](=O)[O-])c1O` showed a PKa1 in data set [1] of 5.81. In data set [2], this compound returned a PKa2 of 9.16. In data set [3], this compound gave a pI of 7.49. Moreover, the Z in data set [4] was 96%.
In the same order, the values of `CCc1cc(CC)c(OC)c(C(=O)NC[C@@H]2CCCN2CC)c1O` are 7.28, 9.55, 8.42 and 56%.
In the same order, the values of `CCN1CCC[C@H]1CNC(=O)c1c(O)c(Cl)cc(Cl)c1OC` [RACLOPRIDE] are 5.81, 9.21, 7.51 and 96%.
For the compound `CCN1CCC[C@H]1CNC(=O)c1c(O)c(Br)cc(Br)c1OC`, the PKa1 in data set [1] stood at 5.94. The PKa2 in data set [2] was 9.18. This compound also displayed a pI in data set [3] of 7.56. This compound also returned a Z in data set [4] of 95%.
In the same order, the values of `CCN1CCC[C@H]1CNC(=O)c1c(OC)ccc(Cl)c1O` are 7.13, 9.66, 8.4 and 65%.
In the same order, the values of `COc1c(Cl)cc(Cl)c(O)c1C(=O)NC1CCN(C)CC1` are 5.96, 9.12, 7.54 and 95%.
In the same order, the values of `CCc1cc(Cl)c(OC)c(C(=O)NC[C@@H]2CCCN2CC)c1O` [ETICLOPRIDE] are 6.93, 9.67, 8.3 and 74%.
In data set [1], `CCN1CCC[C@H]1CNC(=O)c1c(O)cccc1OC` gave a PKa1 of 8.7. Besides, the PKa2 in data set [2] turned out to be 9.56. In data set [3], this compound gave a pI of 9.13. In data set [4], this compound had a Z of 5%.
In the same order, the values of `CCc1ccc(OC)c(C(=O)NC[C@@H]2CCCN2CC)c1O` are 8.71, 9.57, 9.14 and 5%.
